According to ChEMBL document CHEMBL1135390, “Inotropic activity of hydroindene amidinohydrazones” (2002):

Assays:
Cavia porcellus [1] = species: Cavia porcellus; assay: Inotropic activity on cardiac frequency on spontaneously beating guinea pig right atria, (from basal frequency).; format: functional, Heart
Procedure, shortened: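 Isolated guinea pig right atrium, beating spontaneously, in oxygenated (95% O2/5% CO2) Tyrode-type solution at 34 °C. Resting tension 1 g, 60 min equilibration. Rate recorded isometrically via force transducer. Cumulative concentrations 10^-7 to 5×10^-4 M added at 30 min intervals, from DMSO stock (1% DMSO final in bath). Expressed as % of pre-drug control. Mean of at least five experiments.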

Cavia porcellus [2] = species: Cavia porcellus; assay: Inotropic activity on electrically driven isolated Guinea pig atria; format: functional
Procedure, shortened: (§1)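 Isolated guinea pig left atrium paced at 1 Hz via bipolar platinum electrodes (1 ms pulses, twice threshold voltage), in oxygenated (95% O2/5% CO2) Tyrode-type solution at 34 °C. Resting tension 1 g, 60 min equilibration. Isometric contraction amplitude measured. Cumulative 10^-7 to 5×10^-4 M at 30 min intervals, 1% DMSO final. Expressed as % of pre-drug control. Mean of at least five experiments.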

Cavia porcellus [3] = species: Cavia porcellus; assay: Inotropic activity on electrically driven isolated Guinea pig left atria, (from basal force).; format: functional; procedure, shortened: as §1
[4] = Cavia porcellus, Heart, read-out: Emax
[5] = Cavia porcellus, read-out: Emax

| SMILES | Emax (Cavia porcellus [1]; [4]) | concentration at Emax (Cavia porcellus [2]) | Emax (Cavia porcellus [3]; [5]) | Emax (Cavia porcellus [1]) | Emax (Cavia porcellus [3]) |
| --- | --- | --- | --- | --- | --- |
| C[C@]12CC/C(=N\N=C(N)N)C[C@@]1(O)CC[C@@H]2/C=N/N=C(N)N | -15% | 0.3 mM | -59% |  |  |
| C[C@]12CC/C(=N\N=C(N)N)C=C1CC[C@@H]2/C=N/N=C(N)N (stereo in doubt; 30) |  | 0.3 mM |  | -5.1% | 170% |
| CC1=C2CC[C@@H](/C=N/N=C(N)N)[C@@]2(C)CC/C1=N\N=C(N)N | 33.7% | 0.3 mM | 129% |  |  |
| COC(=O)/C=C/[C@H]1CCC2=C(C)/C(=N/N=C(N)N)CC[C@@]21C | -0.2% | 0.3 mM | -41% |  |  |
| COC(=O)/C=C\[C@H]1CCC2=C/C(=N/N=C(N)N)CC[C@@]21C | -54% | 0.3 mM | -76% |  |  |
| C[C@]12CC[C@H]3[C@@H](CC[C@]4(O)C[C@@H](O)CC[C@]34C=O)[C@@]1(O)CC[C@@H]2C1=CC(=O)OC1 [STROPHANTHIDIN] | 80.4% | 0.001 mM | 122% |  |  |
| CC1=C2CC[C@H](/C=N/N=C(N)N)[C@@]2(C)CC/C1=N\N=C(N)N | 4.2% | 0.3 mM | 108% |  |  |
| C[C@]12CC/C(=N\N=C(N)N)C=C1CC[C@@H]2CN | -16% | 0.3 mM | 46% |  |  |
| C[C@]12CC/C(=N\N=C(N)N)C=C1CC[C@@H]2CN1C(=O)c2ccccc2C1=O | -18% | 0.1 mM | 86% |  |  |
| C[C@H]1O[C@@H](O[C@H]2[C@@H](O)C[C@H](O[C@H]3[C@@H](O)C[C@H](O[C@H]4CC[C@@]5(C)[C@H](CC[C@@H]6[C@@H]5C[C@@H](O)[C@]5(C)[C@@H](C7=CC(=O)OC7)CC[C@]65O)C4)O[C@@H]3C)O[C@@H]2C)C[C@H](O)[C@@H]1O [DIGOXIN] | -28.3% | 0.001 mM | 103% |  |  |
| C[C@]12CC/C(=N\N=C(N)N)C=C1CC[C@@H]2/C=C/[N+](=O)[O-] | -1.7% | 0.3 mM | 128% |  |  |
| COC(=O)/C=C/[C@H]1CCC2=C/C(=N/N=C(N)N)CC[C@@]21C | 13.2% | 0.3 mM | -67% |  |  |
| C[C@]12CC/C(=N\N=C(N)N)C=C1CC[C@@H]2/C=N/N=C(N)N (stereo in doubt; 3) |  |  |  | -5.4% | 132% |
| C[C@]12CC/C(=N\N=C(N)N)C=C1CC[C@@H]2CO | 22% | 0.3 mM | -47% |  |  |
